Data reported in PubChem BioAssay.
Active and inactive are the calls of the source.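 How the source made its calls, unless noted: active means fluorescence slope after compound addition differing from the mean of all tested samples at 99.7% confidence, mostly higher but some lower; inactive means the rest.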

Legend:
[1] = inhibitors of TNFa-induced NFkB p65 translocation, primary screen, imaging, HUVEC, MLSMR starter and 10KST1 sets (AID 438;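 active means inhibition above 20% together with a positive visual image hit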;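 further: compound added about 3h40 before a 20 min TNFalpha stimulation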;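 on inhibition: signal is the nuclear over cytoplasmic p65 intensity ratio per well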); conditions: HUVEC TNFa-induced p65 nuclear translocation; cell count: measured here: nuclei count (cytotoxicity indicator), at 2.08 µM; inhibition: at 2 µM, stronger effect = higher value, 0% TNFa-plus-vehicle, 100% no-TNFa wells
[2] = reduction of polyQ htt aggregates in cells – imaging, exon1htt(103Q)mCFP cells, high-content imaging, primary screen (AID 483;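 active means visual image review flags a hit and inhibition of aggregation exceeds 20%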;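 further: compound exposure lasted 3 days before fixation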;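 on nuclei count: percent of the per-plate median nuclei count of sample wells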); conditions: exon1htt(103Q)mCFP cell line, aggregate imaging, at 2 µM; inhibition of aggregation: stronger effect = higher value; nuclei count: measured here: cell count, toxicity
[3] = endothelial E-selectin expression blockers – imaging, HUVEC, immunofluorescence, MLSMR starter and 10KST1 sets, primary screen (AID 487;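 active means visually confirmed hit in the image check and inhibition above 20%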;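 on inhibition: signal is fraction of cell area covered by stained E-selectin grains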;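 on nuclei count: 100% = median nuclei count of all wells on the same plate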); conditions: HUVEC TNFalpha-induced E-selectin immunofluorescence imaging, at 2 µM; inhibition: stronger effect = higher value; nuclei count: measured here: cell number, toxicity
[4] = target: Voltage-gated potassium channel subunit beta-2 (Rattus norvegicus) (UniProt P62483); assay: inhibitors of rat Kvbeta2 reductase activity – biochemical, NADPH fluorescence, primary screen (AID 622;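 active means fluorescence slope higher than the sample average by over 3 SD, cut at about -0.22 in these data, passing the limit was not always enough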;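 further: slope of raw intensity against log time taken from 70 to 1610 s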); conditions: recombinant KvBeta, 4-cyanobenzaldehyde reduction, at 10 µM, stronger effect = higher value
[5] = target: Voltage-gated potassium channel subunit beta-2 (Rattus norvegicus) (UniProt P62483); assay: enhancers of rat Kvbeta2 NADPH turnover – biochemical, NADPH fluorescence, primary screen (AID 623;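 active means NADPH fluorescence slope more negative than the mean of all samples by about 3 SD, 99.7% confidence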;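 further: fluorescence intensity change per second fitted from 20 to 320 s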); conditions: Recombinant KvBeta, NADPH fluorescence decrease slope, 10 min; at 10 µM; stronger effect = lower value
[6] = target: Muscarinic acetylcholine receptor M4 (Homo sapiens) (UniProt P08173); assay: M4-linked GIRK flux change, two-sided – cell-based, HEK293 M4/GIRK, thallium flux, BTC-AM, M4 allosteric agonist project, primary screen (AID 625); conditions: at 10 µM, actives lie on both sides;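 further: thallium influx through GIRK channels coupled to M4 in HEK293 cells with BTC-AM dye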
Outline: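 Assay system: HEK293 cells with M4 receptor and GIRK channels / Controls: carbachol and DMSO controls / Schedule: 1 h dye loading, 2 min kinetic read / Technique: kinetic fluorescence with BTC-AM dye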

[7] = blockers of RIG-like receptor reporter activation – cell-based, Sendai virus stimulus, luciferase, 10K MLSCN set, TLR/RLR signaling modifier project, primary screen (AID 602276;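 active means inhibition at or above 50% at 10 µM; inactive means inhibition below 50%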;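 further: firefly luciferase from ISG56 promoter only with Renilla not read in this screen; 0% = Sendai virus plus DMSO and 100% = medium plus DMSO without virus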); conditions: HEK293 RL24 IRF3 luciferase reporter, at 10 µM, stronger effect = higher value
[8] = TLR3 IRF3 reporter activation blockers – cell-based, poly I:C stimulus, luciferase, 10K MLSCN set, primary screen (AID 602277;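 active means inhibition of the reporter signal at or above 50%; inactive means inhibition below 50%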); conditions: HEK293-TLR3 RL24 IRF3 luciferase reporter, at 10 µM, stronger effect = higher value

Chain of Voltage-gated potassium channel subunit beta-2 (Rattus norvegicus) (P62483 whole entry, looked up): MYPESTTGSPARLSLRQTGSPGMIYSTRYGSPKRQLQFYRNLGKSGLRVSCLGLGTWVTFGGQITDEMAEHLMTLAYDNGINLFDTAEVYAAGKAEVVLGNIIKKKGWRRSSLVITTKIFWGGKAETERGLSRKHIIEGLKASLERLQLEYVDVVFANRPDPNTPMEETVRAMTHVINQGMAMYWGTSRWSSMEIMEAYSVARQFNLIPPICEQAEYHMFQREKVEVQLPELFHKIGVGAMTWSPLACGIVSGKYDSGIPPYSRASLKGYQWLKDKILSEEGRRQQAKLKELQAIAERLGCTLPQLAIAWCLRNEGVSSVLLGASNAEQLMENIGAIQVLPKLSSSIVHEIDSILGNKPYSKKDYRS
Chain of Muscarinic acetylcholine receptor M4 (Homo sapiens) (P08173 whole entry, looked up): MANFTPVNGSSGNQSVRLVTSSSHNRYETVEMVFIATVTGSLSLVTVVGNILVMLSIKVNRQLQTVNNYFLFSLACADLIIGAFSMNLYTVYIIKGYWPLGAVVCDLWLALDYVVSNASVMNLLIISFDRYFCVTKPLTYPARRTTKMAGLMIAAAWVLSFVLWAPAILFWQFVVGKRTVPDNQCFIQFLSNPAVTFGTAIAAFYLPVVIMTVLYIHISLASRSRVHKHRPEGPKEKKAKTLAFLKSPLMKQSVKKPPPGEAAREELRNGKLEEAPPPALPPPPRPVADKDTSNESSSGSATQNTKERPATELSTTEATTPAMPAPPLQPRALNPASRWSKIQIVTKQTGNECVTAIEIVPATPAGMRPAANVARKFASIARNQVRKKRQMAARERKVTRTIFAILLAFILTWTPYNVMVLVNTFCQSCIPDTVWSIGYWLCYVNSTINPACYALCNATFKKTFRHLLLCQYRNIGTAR

| Structure (SMILES) | cell count [1] | inhibition [1] | inhibition of aggregation [2] | nuclei count [2] | inhibition [3] | nuclei count [3] | fluorescence slope [4] | NADPH fluorescence slope [5] | fluorescence slope [6] | inhibition [7] | inhibition [8] |
| --- | --- | --- | --- | --- | --- | --- | --- | --- | --- | --- | --- |
| CC(=O)C1=C(N2CCCCC2)CCC1=O | 431 | 2.3% (inactive) | -14.9% (inactive) | 100% | -0.5% (inactive) | 109% | -0.328 (inactive) | -1.9e-05 (inactive) | 0.00689 (inactive) | 8.02% (inactive) | 11.2% (inactive) |
| CCCCN(c1ccccc1)S(=O)(=O)c1ccc2c(c1)CCN2C(=O)CCC(=O)O | 648 | 1.3% (inactive) | 7.8% (inactive) | 112% | -65.5% (inactive) | 117% | -0.526 (inactive) | 5.3e-05 (inactive) | 0.00543 (inactive) | 22.6% (inactive) | 99.4% (active) |
| O=C1CC(Cc2ccccc2)C(=O)N1CCc1ccc2c(c1)OCO2 (stereo unspecified) | 480 | 3.5% (inactive) | -0.2% (inactive) | 110% | -145% (inactive) | 127% | -0.579 (inactive) | -1.8e-05 (inactive) | 0.00603 (inactive) | -0.603% (inactive) | 9.62% (inactive) |
| O=C(Nc1cccc(F)c1)c1ccc2c(c1)OCO2 | 246 | -2.1% (inactive) | 31.8% (inactive) | 83.5% | 80.7% (active) | 85% | -0.597 (inactive) | 1.2e-05 (inactive) | 0.00384 (inactive) | -56.2% (inactive) | -121% (inactive) |
| Cc1onc(-c2ccccc2)c1C(N)=O | 506 | -11.2% (inactive) | -1.6% (inactive) | 98.5% | -158% (inactive) | 159% | -0.563 (inactive) | -6.3e-05 (inactive) | 0.00641 (inactive) | 16% (inactive) | 16.2% (inactive) |
| COc1ccc(N2CCN(C(=O)CSc3ncnc4c3cnn4-c3ccccc3C)CC2)cc1 | 543 | 2.1% (inactive) | -6.1% (inactive) | 120% | -60.3% (inactive) | 159% | -0.506 (inactive) | -3.3e-06 (inactive) | 0.0046 (inactive) | 10.5% (inactive) | 15.1% (inactive) |
| Cc1c(NC(=O)C(C)OC(=O)COc2cccc3c2OC(C)(C)C3)c(=O)n(-c2ccccc2)n1C (stereo unspecified) | 652 | -11.6% (inactive) | -3.5% (inactive) | 129% | -45.4% (inactive) | 122% | -0.59 (inactive) | -7.7e-05 (inactive) | 0.00305 (inactive) | 4.56% (inactive) | 14.8% (inactive) |
| CN1CCN(C(=O)CCC(=O)c2ccc(F)cc2)CC1 | 478 | 3.9% (inactive) | -7.4% (inactive) | 122% | -2.6% (inactive) | 97.1% | -0.444 (inactive) | 5.6e-05 (inactive) | 0.00581 (inactive) | 5.42% (inactive) | 11.9% (inactive) |
| N#CCSc1nc(-c2ccccc2)cs1 | 371 | 5% (inactive) | 1.3% (inactive) | 103% | -25.1% (inactive) | 109% | -0.566 (inactive) | -1.8e-05 (inactive) | 0.0051 (inactive) | -34.5% (inactive) | -75.5% (inactive) |
| CC1=C(C(=O)OCCOC(C)C)C(c2cc3c(cc2Br)OCO3)C2=C(CCCC2=O)N1 (stereo unspecified) | 446 | 0.2% (inactive) | 8.5% (inactive) | 41.8% | -37.4% (inactive) | 105% | -0.485 (inactive) | 6.8e-05 (inactive) | 0.00686 (inactive) | 20.8% (inactive) | 26.6% (inactive) |
| COc1ccc(N2CCN(c3ncnc4c3cnn4-c3ccc(C)cc3C)CC2)cc1 | 683 | -10.9% (inactive) | -20.3% (inactive) | 117% | -33.1% (inactive) | 98% | -0.558 (inactive) | -4.3e-05 (inactive) | 0.00551 (inactive) | 5.2% (inactive) | -20.2% (inactive) |
| O=C(Nc1ccccc1)N(Cc1cccnc1)Cc1ccco1 | 335 | -0.7% (inactive) | 5.9% (inactive) | 97.2% | -36.9% (inactive) | 103% | -0.463 (inactive) | -3.6e-05 (inactive) | 0.00427 (inactive) | 18.2% (inactive) | 14.3% (inactive) |
| CCOc1ccc(C(=O)Nc2cc(C)on2)cc1OCC | 372 | -2.3% (inactive) | -2.8% (inactive) | 110% | -61.3% (inactive) | 108% | -0.437 (inactive) | -5.8e-05 (inactive) | 0.00551 (inactive) | 11.5% (inactive) | 7.31% (inactive) |
| COc1ccc(OCc2cccc(C(=O)O)c2)cc1 | 623 | -1.6% (inactive) | -9.3% (inactive) | 55.9% | 20.3% (inactive) | 111% | -0.511 (inactive) | 5e-05 (inactive) | 0.00513 (inactive) | 46.4% (inactive) | 42.2% (inactive) |
| Cc1ccc(-n2nc(-c3cccs3)cc2C(=O)NCC2CCCO2)c(C)c1 (stereo unspecified) | 490 | -1.7% (inactive) | -12.1% (inactive) | 15.1% | -9.6% (inactive) | 110% | -0.405 (inactive) | -8.6e-05 (inactive) | 0.00713 (inactive) | 7.58% (inactive) | 20.7% (inactive) |
| Cc1sc2c(c1C)CN(C1CC(C)(C)NC(C)(C)C1)CN2C(=O)c1ccco1 | 307 | 10.6% (inactive) | 2% (inactive) | 91.5% | -5% (inactive) | 105% | -0.377 (inactive) | -2.6e-05 (inactive) | 0.00444 (inactive) | -1.32% (inactive) | -7.67% (inactive) |
| COc1cc(OC)cc(C(=O)NCc2n[nH]c(=S)n2-c2ccccc2OC)c1 | 385 | 0% (inactive) | -6.2% (inactive) | 112% | -29.2% (inactive) | 83% | -0.329 (inactive) | -6.5e-05 (inactive) | 0.00633 (inactive) | 7.57% (inactive) | 6.78% (inactive) |
| O=c1[nH]c(SCc2cc(=O)n3ccccc3n2)nc2c1CCC2 | 681 | -8.4% (inactive) | -47.8% (inactive) | 87.5% | -123% (inactive) | 106% | -0.381 (inactive) | 2.3e-05 (inactive) | 0.00602 (inactive) | 16.7% (inactive) | 20.7% (inactive) |
| CCSc1nc(O)c(CC)c(=O)n1C(C)CC (stereo unspecified) | 304 | 2.1% (inactive) | -3.7% (inactive) | 112% | -56.3% (inactive) | 111% | -0.556 (inactive) | -3.6e-05 (inactive) | 0.00478 (inactive) | -0.896% (inactive) | 4.86% (inactive) |
| CCOC(=O)C(C)Sc1nc2c(cnn2-c2ccc(C)cc2)c(=O)[nH]1 (stereo unspecified) | 239 | -1.3% (inactive) | 6.8% (inactive) | 102% | 11.9% (inactive) | 110% | -0.503 (inactive) | 8.8e-05 (inactive) | 0.00678 (inactive) | 6.58% (inactive) | 8.01% (inactive) |
| O=C1CCC(=O)N1OCCCOc1ccc(Br)cc1Cl | 490 | 1% (inactive) | 9% (inactive) | 74.1% | -76% (inactive) | 106% | -0.456 (inactive) | 2e-05 (inactive) | 0.00805 (inactive) | 16.1% (inactive) | 18% (inactive) |
